# Experimental data taken from PubChem BioAssay AID504338 (NMMLSC, 2011).
# A number with no mark means an inactive call. Activity calls are given as the source filed them.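 How the source made its calls: active means GFP response vs DMSO above 150% with enough events counted; inconclusive means fewer than 70 events counted for a yeast strain; inactive means the rest.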
# Experiment: yeast TOR reporter LAP4-GFP retest – cell-based, third cherry pick, flow cytometry, confirmation (AID 504338);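 further: ratio to plate DMSO wells so 100% equals DMSO level rather than 0%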
# Conditions: S. cerevisiae LAP4-GFP strain, 3 h, at 10 µM, hits give high values
# Summary of the method: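 Material: Saccharomyces cerevisiae strain expressing LAP4-GFP fusion protein / Compound: 10 µM, one concentration / Incubation: compound exposure for 3 h at 30 °C / Detection: high-throughput flow cytometry of GFP, single-cell scatter gate / Measure: median GFP fluorescence as percent of plate DMSO-well average / Benchmarks: rapamycin 400 ng/mL high, DMSO low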
row,Structure (SMILES),GFP response vs DMSO
1,O=C(Nc1ccccc1)O/N=C1\CCCCC1c1ccc([N+](=O)[O-])cc1[N+](=O)[O-] (centres undefined),106%
2,Oc1c(Cl)cc(Cl)c2cccnc12,188% (active)
3,O=C(O)c1ccc2cccnc2c1O,106%
4,CCc1sc(C(=O)Nc2nc(-c3ccccn3)cs2)cc1C,189% (active)
5,CSc1ccccc1OCc1cc(C(=O)N2CCN(C)C(c3ccccc3)C2)no1 (centres undefined),107%
6,CC(=O)Nn1cnc2c(c1=O)C1(CCCCC1)Cc1ccccc1-2,106%
7,COc1ccccc1Nc1nc(NCCCN(C)C)nc(N)c1[N+](=O)[O-],103%
8,Cc1nc(Nc2ccc(Br)cc2Br)c([N+](=O)[O-])c(=O)[nH]1,106%
9,Nc1ccc(O)c2c1C(=O)c1ccccc1C2=O,98.6%
10,COc1cccc(N/C(C)=C/C(=O)c2ccc(Br)cc2)c1,103%
11,COc1cccc(NC(=O)CC(C)=O)c1,101%
12,Cc1ccc(NN2C(=O)C=C(c3ccccc3)C2=O)cc1,138%
13,Cc1ccc2c(Cl)cc(Cl)c(O)c2n1,193% (active)
14,Cc1ccc(C)c(Nc2ncnc(N)c2[N+](=O)[O-])c1,107%
15,O=c1cc(C(F)(F)F)[nH]c2c(OC(F)(F)F)cccc12,98.6%
16,O=C(O)CCS(=O)(=O)c1nc(-c2cccs2)cc(C(F)(F)F)n1,115%
17,O=C(Nc1nc(-c2ccccn2)cs1)c1ccccc1-n1cnnn1,94.4%
18,COc1ccc(OC)c(N/C(C)=C/C(=O)c2ccccc2)c1,103%
19,CCN(CC)c1ncnc2ccc(Br)cc12,101%
20,O=C(Nc1cccc2ccccc12)ON=C1CCCCC1,112%

row,Structure (SMILES),GFP response vs DMSO
1,COc1ccc(OC)c2c(C)cc(C)nc12,103%
2,COC(=O)COc1c(Cl)cc(Cl)c2ccc(C)nc12,107%
3,CC1=CN2C(=N)/C(=C/c3ccc(C)o3)C(=O)N=C2S1,104%
4,Cn1c(NCCO)nc2c(c1=O)C1(CCCCC1)Cc1ccccc1-2,104%
5,Cc1cc(C)c2ccc(C(=O)O)nc2c1O,107%
6,Cc1ccc(C(=O)/C=C/Nc2cccc(O)c2)cc1,117%
7,CSc1nc(S(C)(=O)=O)nc2[nH]c(=O)[nH]c12,104%
8,COc1cccc(OCc2cc(C(=O)N3CCN(C)C(c4ccccc4)C3)no2)c1 (centres undefined),106%
9,CCC(C)Nc1nc(N)c([N+](=O)[O-])c(Nc2ccccc2OC)n1 (centres undefined),97.2%
10,COc1cccc2c(O)cc(=O)n(C)c12,104%
11,CNc1nc(C)c([N+](=O)[O-])c(Nc2ccc(OC)cc2)n1,108%
12,COc1ccc(N/C(C)=C/C(=O)c2ccccc2)cc1,104%
13,COc1ccccc1OCc1cc(C(=O)N2CCN(C)C(c3ccccc3)C2)no1 (centres undefined),106%
14,C/C(=C\C(=O)c1ccccc1)Nc1ccc(O)cc1,101%
15,Oc1c(I)cc(Cl)c2cccnc12,192% (active)
16,O=C(N/N=C/c1ccccc1O)c1cccc2ccccc12,110%
17,C=CCNc1ncnc2ccccc12,103%
18,Cc1cccc(Nc2cc(=O)[nH]c(=O)[nH]2)c1C,101%
19,COc1cccc(N/C=C/C(=O)c2ccc(C)cc2)c1,115%
